Source: ChEMBL document CHEMBL1156894, “Potent oxadiazole CGRP receptor antagonists for the potential treatment of migraine” (Bioorg Med Chem Lett, 2010)
pKi: −log10 of the molar value. In brackets after ≈: the same amount, converted by molar mass.

Assays:
[1] = target: T1, Calcitonin gene-related peptide type 1 receptor (Homo sapiens, UniProt O60894+Q16602); assay: Antagonist activity at human recombinant CGRP receptor expressed in HEK293 cells assessed as inhibition of CGRP-stimulated increase of intracellular cAMP level in absence of human serum albumin; assay type: functional, cell-based
T1 sequence (Q16602 whole entry, one chain of several): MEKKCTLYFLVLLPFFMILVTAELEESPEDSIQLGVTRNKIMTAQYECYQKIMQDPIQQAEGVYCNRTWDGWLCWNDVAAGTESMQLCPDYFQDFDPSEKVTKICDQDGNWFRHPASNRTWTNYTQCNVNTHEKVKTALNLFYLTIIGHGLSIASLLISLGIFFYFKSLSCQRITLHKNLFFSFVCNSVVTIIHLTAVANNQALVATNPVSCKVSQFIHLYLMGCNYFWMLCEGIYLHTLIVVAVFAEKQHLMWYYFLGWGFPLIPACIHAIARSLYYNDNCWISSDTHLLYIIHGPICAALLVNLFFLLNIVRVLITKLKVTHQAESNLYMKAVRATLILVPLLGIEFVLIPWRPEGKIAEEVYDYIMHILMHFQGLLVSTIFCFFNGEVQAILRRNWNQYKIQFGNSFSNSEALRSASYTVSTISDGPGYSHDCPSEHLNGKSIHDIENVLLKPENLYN
In short: (§1)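 HEK 293 cells expressing human recombinant CGRP receptor; antagonism of CGRP-stimulated rise in intracellular cAMP measured, run with or without HSA; functional pKi (fpKi) derived. Values are means of two experiments unless otherwise footnoted.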

[2] = target: T1, Calcitonin gene-related peptide type 1 receptor; assay: Antagonist activity at human recombinant CGRP receptor expressed in HEK293 cells assessed as inhibition of CGRP-stimulated increase of intracellular cAMP level in presence of human serum albumin; assay type: functional, cell-based; in short: as §1
[3] = Aqueous solubility in fasted-state simulated intestinal fluid after 1 hr; assay type: physicochemical
In short: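 Compound amount dissolved in fasted-state simulated intestinal fluid, read at the 1 h time point.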

[4] = Permeability across artificial membrane; assay type: ADME; conditions: PAMPA; read-out: permeability
In short: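 In vitro artificial membrane permeability assay (PAMPA).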

[5] = Blood clearance in rat; assay type: ADME, organism-based
Rattus norvegicus [6] = assay: Liver blood flow in rat at 1 mg/kg, iv; assay type: ADME, organism-based; parameters: dose 1 mg/kg, route intravenous; conditions: in vivo
[7] = Clearance in rat at 1 mg/kg, iv; assay type: ADME, organism-based; parameters: dose 1 mg/kg, route intravenous; conditions: in vivo
In short: (§2)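 Intravenous dose of 1 mg/kg in rat; clearance and half-life derived from the blood profile.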

[8] = Half life in rat at 1 mg/kg, iv; assay type: ADME, organism-based; parameters: dose 1 mg/kg, route intravenous; conditions: in vivo; in short: as §2
[9] = Cmax in rat at 10 mg/kg, po in 5% N-Methyl-2-pyrrolidone, 80% Poly(ethylene glycol400 diluted to volume with 20% vitamin E TPGS in water; assay type: ADME, organism-based; parameters: dose 10 mg/kg, route oral; conditions: in vivo
In short: (§3)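 Rats given 10 mg/kg orally, formulated at 2 mg/mL in 5% NMP, 80% PEG400 made up to volume with 20% Vitamin E TPGS in water. Blood concentration-time profile followed over about 5 h per rat, giving Cmax, Tmax and dose-normalised AUC.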

[10] = Tmax in rat at 10 mg/kg, po in 5% N-Methyl-2-pyrrolidone, 80% Poly(ethylene glycol400 diluted to volume with 20% vitamin E TPGS in water; assay type: ADME, organism-based; parameters: dose 10 mg/kg, route oral; conditions: in vivo; in short: as §3
Rattus norvegicus [11] = assay: Dose normalized AUC in rat at 10 mg/kg, po in 5% N-Methyl-2-pyrrolidone, 80% Poly(ethylene glycol400 diluted to volume with 20% vitamin E TPGS in water; assay type: ADME, organism-based; parameters: dose 10 mg/kg, route oral; conditions: in vivo; in short: as §3
[12] = Bioavailability in rat at 10 mg/kg, po in 5% N-Methyl-2-pyrrolidone, 80% Poly(ethylene glycol400 diluted to volume with 20% vitamin E TPGS in water; assay type: ADME, organism-based; conditions: in vivo
[13] = Cmax in rat at 10 mg/kg, po in 1% methylcellulose; assay type: ADME, organism-based; parameters: dose 10 mg/kg, route oral; conditions: in vivo
In short: (§4)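 Oral dosing to rats at 10 mg/kg as a 2 mg/mL suspension in 1% (w/v) aqueous methylcellulose. Blood concentrations followed over about 6 h, giving Cmax, Tmax and dose-normalised AUC.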

[14] = Tmax in rat at 10 mg/kg, po in 1% methylcellulose; assay type: ADME, organism-based; parameters: dose 10 mg/kg, route oral; conditions: in vivo; in short: as §4
Rattus norvegicus [15] = assay: Dose normalized in rat at 10 mg/kg, po in 1% methylcellulose; assay type: ADME, organism-based; parameters: dose 10 mg/kg, route oral; conditions: in vivo; in short: as §4
[16] = Bioavailability in rat at 10 mg/kg, po in 1% methylcellulose; assay type: ADME, organism-based; conditions: in vivo

| pKi [1] | pKi [2] | solubility at 1 h [3] | Papp [4] | Structure (SMILES) | also measured |
| --- | --- | --- | --- | --- | --- |
| 6.70 | – | – | – | O=C(Cc1nnc(-c2cc(-c3ccccc3)cc(N3CCOCC3)c2)o1)N1CCC(n2c(=O)[nH]c3ncccc32)CC1 | – |
| 8.40 | 7.10 | 10 µg/mL (≈ 17.1 µM) | 20 ×10⁻⁶ cm/s | O=C(Cc1nnc(-c2cc(Cl)cc(C3CCN(CC(F)F)CC3)c2)o1)N1CCC(n2c(=O)[nH]c3ncccc32)CC1 | clearance [5]: 67 mL/min/kg |
| 6.90 | – | – | – | O=C(Cc1nnc(-c2cc(Cl)ccc2Cl)o1)N1CCC(n2c(=O)[nH]c3ncccc32)CC1 | – |
| 6.10 | – | – | – | O=C(Cc1nnc(-c2c(Cl)cccc2Cl)o1)N1CCC(n2c(=O)[nH]c3ncccc32)CC1 | – |
| 6.50 | – | – | – | O=C(Cc1nnc(-c2cccc(Cl)c2)o1)N1CCC(n2c(=O)[nH]c3ncccc32)CC1 | – |
| 8.40 | – | – | – | O=C(Cc1nnc(-c2cc(Cl)cc(C(F)(F)F)c2)o1)N1CCC(n2c(=O)[nH]c3ncccc32)CC1 | LBF (Rattus norvegicus [6]): 40%; clearance [7]: 33 mL/min/kg; half-life [8]: 0.5 h; Cmax [9]: 700 nM; Tmax [10]: 1.5 h; AUC (Rattus norvegicus [11]): 6.3 kg·min/L; bioavailability [12]: 20% |
| 6.00 | – | – | – | O=C(Cc1nnc(-c2ccc(Cl)cc2)o1)N1CCC(n2c(=O)[nH]c3ncccc32)CC1 | – |
| 8.60 | – | – | – | O=C(Cc1nnc(-c2cc(Cl)cc(-c3ccccc3)c2)o1)N1CCC(n2c(=O)[nH]c3ncccc32)CC1 | – |
| 8.20 | 6.90 | 40 µg/mL (≈ 76.3 µM) | 12 ×10⁻⁶ cm/s | O=C(Cc1nnc(-c2cc(Cl)cc(N3CCOCC3)c2)o1)N1CCC(n2c(=O)[nH]c3ncccc32)CC1 | clearance [5]: 70 mL/min/kg |
| 7.30 | – | – | – | COc1cc(OC)cc(-c2nnc(CC(=O)N3CCC(n4c(=O)[nH]c5ncccc54)CC3)o2)c1 | – |
| 7.60 | – | – | – | O=C(Cc1nnc(-c2cc(F)cc(Cl)c2)o1)N1CCC(n2c(=O)[nH]c3ncccc32)CC1 | – |
| 7.90 | – | – | – | O=C(Cc1nnc(-c2cc(Cl)cc(Br)c2)o1)N1CCC(n2c(=O)[nH]c3ncccc32)CC1 | – |
| 7.60 | – | – | – | O=C(Cc1nnc(-c2cc(C(F)(F)F)cc(C(F)(F)F)c2)o1)N1CCC(n2c(=O)[nH]c3ncccc32)CC1 | – |
| 8.30 | 7.60 | 210 µg/mL (≈ 391 µM) | < 0.3 ×10⁻⁶ cm/s | CN1CCN(c2cc(Cl)cc(-c3nnc(CC(=O)N4CCC(n5c(=O)[nH]c6ncccc65)CC4)o3)c2)CC1 | clearance [5]: 72 mL/min/kg |
| 6.30 | – | – | – | O=C(Cc1nnc(-c2ccccc2Cl)o1)N1CCC(n2c(=O)[nH]c3ncccc32)CC1 | – |
| 8.40 | 7.70 | 531 µg/mL (≈ 991 µM) | 2.2 ×10⁻⁶ cm/s | CN1CCC(c2cc(Cl)cc(-c3nnc(CC(=O)N4CCC(n5c(=O)[nH]c6ncccc65)CC4)o3)c2)CC1 | – |
| 8.80 | 7.00 | 390 µg/mL (≈ 732 µM) | < 0.3 ×10⁻⁶ cm/s | Cc1ncc(-c2cc(Cl)cc(-c3nnc(CC(=O)N4CCC(n5c(=O)[nH]c6ncccc65)CC4)o3)c2)n1C | clearance [5]: 52 mL/min/kg |
| 5.60 | – | – | – | COc1ccc(-c2ccccc2)cc1CC(=O)N1CCC(n2c(=O)[nH]c3ncccc32)CC1 | – |
| 7.80 | – | – | – | O=C(Cc1nnc(-c2cc(Cl)cc(Cl)c2)o1)N1CCC(n2c(=O)[nH]c3ncccc32)CC1 | – |
| 7.60 | – | – | – | Cc1cc(C)cc(-c2nnc(CC(=O)N3CCC(n4c(=O)[nH]c5ncccc54)CC3)o2)c1 | – |
| 7.90 | 7.80 | 120 µg/mL (≈ 217 µM) | 18.5 ×10⁻⁶ cm/s | CN(C)CCOc1cc(Cl)cc(-c2nnc(CC(=O)N3CCC(N4CCc5ccccc5NC4=O)CC3)o2)c1 | clearance [7]: 50 mL/min/kg; half-life [8]: 1.9 h; Cmax [13]: 250 nM; Tmax [14]: 3 h; AUC (Rattus norvegicus [15]): 2.5 kg·min/L; bioavailability [16]: 14%; clearance [5]: 50 mL/min/kg |
| 6.60 | – | – | – | O=C(Cc1nnc(-c2ccc(Cl)c(Cl)c2)o1)N1CCC(n2c(=O)[nH]c3ncccc32)CC1 | – |
| 6.80 | – | – | – | O=C(Cc1nnc(-c2cccc(Cl)c2Cl)o1)N1CCC(n2c(=O)[nH]c3ncccc32)CC1 | – |
| 6.70 | – | – | – | O=C(Cc1nnc(-c2ccccc2)o1)N1CCC(n2c(=O)[nH]c3ncccc32)CC1 | – |
| 8.10 | – | – | – | COc1cc(Cl)cc(-c2nnc(CC(=O)N3CCC(n4c(=O)[nH]c5ncccc54)CC3)o2)c1 | – |
| 6.90 | – | – | – | O=C(Cc1nnc(-c2cc(F)cc(F)c2)o1)N1CCC(n2c(=O)[nH]c3ncccc32)CC1 | – |
| 8.30 | 7.30 | 330 µg/mL (≈ 627 µM) | 1.2 ×10⁻⁶ cm/s | CN(C)CCOc1cc(Cl)cc(-c2nnc(CC(=O)N3CCC(n4c(=O)[nH]c5ncccc54)CC3)o2)c1 | – |
| 8.20 | – | – | – | Cc1cc(-c2nnc(CC(=O)N3CCC(n4c(=O)[nH]c5ncccc54)CC3)o2)cc(N2CCOCC2)c1 | – |
| 8.60 | 6.90 | < 1 µg/mL | 22 ×10⁻⁶ cm/s | Cc1ccc(-c2cc(Cl)cc(-c3nnc(CC(=O)N4CCC(n5c(=O)[nH]c6ncccc65)CC4)o3)c2)cn1 | – |
| 8.50 | 7.80 | 565 µg/mL (≈ 1030 µM) | 0.5 ×10⁻⁶ cm/s | CCN1CCC(c2cc(Cl)cc(-c3nnc(CC(=O)N4CCC(n5c(=O)[nH]c6ncccc65)CC4)o3)c2)CC1 | – |
